Source: article PMC10213863 (Cell Reports Medicine, 2023)

Key:
[1] = tested on: TMPD-induced peritonitis in Balb/c mice; experiment: Mouse TMPD peritonitis; type: in vivo; details: prophylactic oral b.i.d.
Procedure, shortened: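 Female Balb/c mice (5 per group) were dosed orally b.i.d. from day −1 with test compound in 0.5% MC/0.5% Tween80, or vehicle. On day 0 they were injected i.p. with 0.5 mL TMPD; naive mice were controls. Peritoneal lavage (HBSS, 2% FBS) supernatants were assayed for CCL2 by ELISA. Inflammatory monocytes were counted by flow (live/dead, CD11b, Ly6C, Ly6G). ISGs were measured by qPCR (2−ΔΔCt vs HPRT, triplicates), averaged and normalized to naive = 100%.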

B cell receptor = experiment: B cell receptor-mediated activation in human blood; type: cell-based; details: up to 16 μM; n = 2, data not shown
Procedure, shortened: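 Heparinized human blood was given a 3-fold serial dilution of test compound, top 16 μM, for 1.5 h at 37°C. B cells were then activated with 50 μg/mL anti-human IgM for 20 min at 37°C. Samples were lysed/fixed and permeabilized, then stained for pAkt([…]) and CD20. Readout was by flow cytometry.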

[2] = tested on: immune-complex stimulated ISG panel in PBMCs; experiment: Five-gene ISG panel in PBMCs stimulated with SLE immune complexes; type: cell-based, human; details: MHV370 0.1 μM
Procedure, shortened: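 PBMCs were pre-treated 30 min with test compound, HCQ or 0.1% DMSO, then stimulated 20 h with SLE serum pre-complexed with U-937 necrotic extract. RNA was extracted and ISGs quantified by qRT-PCR with the 2−ΔΔCt method against 18S rRNA, using biological replicates. Global ISG induction was derived by normalizing each ISG's relative induction to 100%.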

TLR9 = target: T1, TLR9 (Homo sapiens, UniProt Q9NR96); experiment: Human PBMC assay, ODN2216-induced IFN-α; type: cell-based
T1 sequence (Q9NR96 26-1032): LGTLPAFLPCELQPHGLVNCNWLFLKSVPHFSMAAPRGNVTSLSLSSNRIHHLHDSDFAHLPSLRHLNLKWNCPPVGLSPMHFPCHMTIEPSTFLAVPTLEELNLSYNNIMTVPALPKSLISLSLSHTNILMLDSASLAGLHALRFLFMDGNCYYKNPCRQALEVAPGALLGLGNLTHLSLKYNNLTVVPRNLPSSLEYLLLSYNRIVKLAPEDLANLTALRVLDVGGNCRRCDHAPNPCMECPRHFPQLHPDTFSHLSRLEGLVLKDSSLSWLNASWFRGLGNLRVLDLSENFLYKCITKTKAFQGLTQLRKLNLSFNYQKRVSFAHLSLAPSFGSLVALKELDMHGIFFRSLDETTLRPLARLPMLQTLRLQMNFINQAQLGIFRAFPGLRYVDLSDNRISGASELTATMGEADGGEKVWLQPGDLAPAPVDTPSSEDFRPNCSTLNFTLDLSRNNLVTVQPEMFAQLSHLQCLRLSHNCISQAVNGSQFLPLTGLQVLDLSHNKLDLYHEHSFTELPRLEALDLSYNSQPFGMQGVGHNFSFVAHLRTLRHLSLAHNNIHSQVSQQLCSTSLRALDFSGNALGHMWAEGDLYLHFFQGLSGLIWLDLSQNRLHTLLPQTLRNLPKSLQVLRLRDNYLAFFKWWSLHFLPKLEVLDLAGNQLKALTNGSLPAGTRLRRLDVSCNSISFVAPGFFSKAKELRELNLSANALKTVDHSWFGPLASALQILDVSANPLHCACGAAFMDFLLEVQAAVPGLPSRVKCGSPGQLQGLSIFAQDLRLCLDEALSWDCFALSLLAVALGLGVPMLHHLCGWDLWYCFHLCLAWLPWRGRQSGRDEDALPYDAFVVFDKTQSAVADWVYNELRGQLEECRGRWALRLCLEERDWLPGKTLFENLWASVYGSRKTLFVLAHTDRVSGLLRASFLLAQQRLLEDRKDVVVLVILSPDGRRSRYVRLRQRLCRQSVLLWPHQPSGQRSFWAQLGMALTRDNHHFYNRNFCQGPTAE
Procedure, shortened: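 Human PBMCs were pre-incubated 30 min with test compound, then stimulated with the respective TLR or IL-1R agonist at doses from earlier work. Cytokines in supernatants were quantified by immunoassay. Viability across the dose range was checked by CellTiter-Glo.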

TLR7 = target: T2, TLR7 (Homo sapiens, UniProt Q9NYK1); experiment: Human whole blood assay, ssRNA-IFN-α; type: cell-based
T2 sequence (Q9NYK1 27-1049): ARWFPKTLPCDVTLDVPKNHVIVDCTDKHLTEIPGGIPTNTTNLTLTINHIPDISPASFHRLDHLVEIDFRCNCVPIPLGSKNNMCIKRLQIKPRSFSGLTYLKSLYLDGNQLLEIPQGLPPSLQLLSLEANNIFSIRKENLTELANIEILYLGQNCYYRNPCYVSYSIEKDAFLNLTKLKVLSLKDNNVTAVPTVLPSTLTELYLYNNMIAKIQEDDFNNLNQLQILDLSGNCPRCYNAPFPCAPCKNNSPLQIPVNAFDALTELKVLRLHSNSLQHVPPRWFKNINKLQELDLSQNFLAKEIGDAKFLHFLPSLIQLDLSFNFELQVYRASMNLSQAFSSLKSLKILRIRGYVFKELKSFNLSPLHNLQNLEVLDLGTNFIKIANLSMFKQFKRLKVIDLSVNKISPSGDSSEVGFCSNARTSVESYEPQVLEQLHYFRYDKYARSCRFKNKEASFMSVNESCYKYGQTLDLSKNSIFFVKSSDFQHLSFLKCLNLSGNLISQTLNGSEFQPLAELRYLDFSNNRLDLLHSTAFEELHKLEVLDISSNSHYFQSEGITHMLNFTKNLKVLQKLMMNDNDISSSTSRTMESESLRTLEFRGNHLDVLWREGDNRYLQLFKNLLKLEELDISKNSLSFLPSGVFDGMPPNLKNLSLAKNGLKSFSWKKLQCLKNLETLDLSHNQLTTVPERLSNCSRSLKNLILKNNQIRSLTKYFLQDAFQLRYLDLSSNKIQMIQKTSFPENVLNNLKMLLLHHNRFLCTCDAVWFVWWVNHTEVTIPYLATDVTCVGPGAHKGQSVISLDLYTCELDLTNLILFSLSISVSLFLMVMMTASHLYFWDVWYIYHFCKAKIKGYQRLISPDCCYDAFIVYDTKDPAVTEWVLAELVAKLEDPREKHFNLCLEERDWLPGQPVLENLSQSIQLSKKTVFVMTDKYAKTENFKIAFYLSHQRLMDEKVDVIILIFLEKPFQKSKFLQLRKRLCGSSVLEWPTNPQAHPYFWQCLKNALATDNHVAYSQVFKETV
Procedure, shortened: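 Fresh human blood or 129/Sv mouse blood was taken into citrate and diluted 1:1 with RPMI1640. It was pre-incubated 30 min at 37°C, 5% CO2 with increasing concentrations of test compound or 0.25% v/v DMSO (final). Blood was then stimulated with TLR agonists at doses from earlier work, or with R848 (3 μM), and cytokines were quantified. Viability was checked by ATPlite luminescence.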

TLR7/8 = experiment: Human PBMC cytokine release, TLR7/8 agonists ssRNA or R848; type: cell-based; details: human PBMCs, IL-6 as readout

Cc1cc(N2CCc3c(c(C)nn3CC34CCC(NC(=O)[C@@H]5COCCN5)(CC3)CC4)C2)c2cnn(C)c2n1 [MHV370, (S)-N-(4-((5-(1,6-dimethyl-1H-pyrazolo[3,4-b]pyridin-4-yl)-3-methyl-4,5,6,7-tetrahydro-1H-pyrazolo[4,3-c]pyridin-1-yl)methyl)bicyclo[2.2.2]octan-1-yl)morpholine-3-carboxamide]
ex vivo stimulated PD marker CD69 in peripheral blood [1]: reduced in peripheral blood of mice in a dose-dependent manner | panel of ISGs in peritoneal cells and blood [1]: dose-dependently suppressed | inflammatory monocytes and CCL2 in the peritoneum ([1]; day 7): dose-dependent reduction | activation of B cell responses via the B cell receptor (B cell receptor): unaffected | expression of a five-panel ISG signature [2]: strongly suppressed | IC50 (TLR9): 1300 nM | IC50 (TLR7): 8.4 ± 1 nM | mode of antagonism (Schild analysis) (TLR7/8): competitive and reversible antagonist
